From PubChem
In the library only some 5.1% were active in any assay of this set; here they are far more common.
NF-kB expr up – raises NF-kB expression in human neuronal cells; NF-kB reporter expression; hits give high values; 190,000 compounds, 1.6% hits; fold change at 12.5 µM; in the data active means fold change above about 3.3
APP 5'UTR act – APP 5'UTR luciferase reporter activation; activation, % at 2 µM; 190,000 compounds, 1% hits; SH-SY5Y APP 5'UTR luciferase reporter, luminescence; zero percent = DMSO vehicle wells;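 active means activation above a set limit, based on mean plus 3 SD of controls, cut at about 140% in these data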
STAT1 act – activators of IFN-gamma induced STAT1 signaling; 200,000 compounds, 2.6% hits; activation (% of control), % at 5.5 µM; NIH 3T3 STAT1-luciferase reporter, luminescence; 100% = IFN-gamma alone, no compound;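 active means activation above the screen-wide mean activation plus 3 SD, cut at about 130% in these data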
STAT3 activator – increases IL-6 driven STAT3 reporter signal; 190,000 compounds, 0.91% hits; U3A cells, IL-6 STAT3-luciferase reporter, luminescence; 100% = signal with IL-6 EC80 alone; activation (% of control), % at 5.6 µM;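 active means activation above the screen-wide mean of compound activation plus 3 SD, cut at about 130% in these data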
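system = STAT3-luciferase reporter U3A cells | reagent = IL-6 stimulus at 33 ng/mL final | timing = 1 h compound pre-exposure, 6 h IL-6 stimulation, 37 °C | measured by = luminescence | evaluation = % activation versus median of IL-6-stimulated wells | control set = IL-6-only wells as 100% reference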
STAT3 inh – inhibitors of IL-6 induced STAT3 signaling. AID 862. U3A cells, IL-6 STAT3-luciferase reporter, luminescence; host cell line lacks STAT1. inhibition, % at 5.5 µM. 190,000 compounds, 0.89% hits;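 active means inhibition above the mean inhibition across all screened compounds plus 3 SD, cut at about 44% in these data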
STAT1 blocker – reduces IFN-gamma driven STAT1 reporter signal; NIH 3T3 STAT1-luciferase reporter, luminescence; inhibition, % at 5.5 µM; 200,000 compounds, 0.35% hits; AID 920;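 active means inhibition above a set limit, the mean inhibition across all tested compounds plus 3 SD, cut at about 34% in these data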
A number is an active result; - = inactive; . = not tested or not shown.

SMILES | NF-kB expr up | APP 5'UTR act | STAT1 act | STAT3 activator | STAT3 inh | STAT1 blocker
Cn1nnc2cc(C(=O)Nc3cccnc3)ccc21 | - | - | - | - | - | -
Cc1cc(C)c(C#N)c(SCC(=O)Nc2nnc(-c3ccccc3)s2)n1 | - | - | - | - | - | -
O=C(CN1C(=O)CCC1=O)Nc1nc(-c2nc3ccccc3s2)cs1 | - | - | 131 | - | - | -
CC(=O)Nc1ccc2nc(NC(=O)COc3ccccc3)sc2c1 | - | - | - | - | - | -
COc1cccc(C2NC(=O)c3ccccc3O2)c1OCc1ccccc1F (stereo unspecified) | - | - | - | - | - | -
Cc1ccc(C(=O)N/N=C2\CCc3ccccc32)c(C)c1 | 5.68 | - | 149.0 | - | - | -
O=C(O/N=C1/CCSc2ccccc21)c1ccc(F)cc1 | - | - | - | 135 | - | -
Cc1ccc(-n2nc3ccc(NC(=O)c4ccc5c(c4)OCO5)cc3n2)cc1 | - | - | - | - | - | -
Clc1ccccc1/C=N/NC1=Nc2cccc3cccc1c23 | - | 171 | 180 | 159 | - | -
CCOc1cc(/C=N/O)ccc1OCc1ccc(C)cc1 | - | - | 129.9 | - | - | -
COc1ccc(C(=O)N=c2sc3ccccc3n2C)cc1 | 8.1 | 163 | 141 | 134 | - | -
O=C(Nc1nc2cc3c(cc2s1)OCCO3)c1ccncc1 | - | 153 | 132 | - | - | -
O=c1c2ccccc2nnn1COc1cccc(Cl)c1 | - | - | 131 | - | - | -
CCCCNS(=O)(=O)c1ccc(NC(=O)C(Sc2ccccc2)c2ccccc2)cc1 (stereo unspecified) | - | - | - | - | - | -
O=C1COc2ccc(N3C(=O)C=CC3=O)cc2N1 | - | - | - | - | - | -
N#Cc1c(NCCO)nc(NCc2ccccc2)c2c1CCN(Cc1ccccc1)C2 | 5.8 | - | - | - | - | -
O=C(NC(=S)Nc1nc2ccccc2s1)c1ccco1 | - | 143 | 130 | 146 | - | -
CCCSc1cc(=O)n(-c2ccc(F)cc2)nc1C(=O)OCC | - | - | - | - | - | -
Cc1occc1C(=O)Nc1ccc2c(c1)OCCO2 | - | - | 131 | - | - | -
Cc1cccc(N2CCN(C(=O)CCCOc3ccccc3)CC2)c1C | - | - | 131.6 | - | - | -
CC(=O)c1ccc(Nc2ncnc3c2oc2ccccc23)cc1 | - | - | 161 | - | - | -
O=C(CN1CCC(n2nnc3cc(F)ccc32)CC1)Nc1ccccc1N1CCOCC1 | - | - | - | - | - | -
CNCc1ccccc1Sc1ccc(OC)c(OC)c1 | - | - | - | - | - | -
O=C1CCCC(=O)C1CS(=O)(=O)c1ccccc1 | - | - | - | - | - | -
C=CCc1cc(Cl)ccc1OCCN1CC(C)OC(C)C1 (stereo unspecified) | - | - | - | - | - | -
SMILES | NF-kB expr up | APP 5'UTR act | STAT1 act | STAT3 activator | STAT3 inh | STAT1 blocker
Cc1nc(C)c(/C(O)=C/c2nc3ccccc3oc2=O)s1 | 4.8 | - | - | - | - | -
COc1ccc2nc(SCc3cccc(C)c3)nc(C)c2c1 | 3.54 | - | 129.7 | - | - | -
CCc1nnc(NC(=O)C2Cc3ccccc3CN2S(=O)(=O)CC)s1 (stereo unspecified) | - | - | - | - | - | -
C/C(=N/N=C1/NC(=O)CC(C(=O)Nc2ccccc2)S1)c1cccs1 (stereo unspecified) | - | - | - | - | - | -
Nc1nc2c(s1)CCc1c-2cnn1-c1ccccc1 | 3.4 | 138 | 155 | - | - | -
O=C(CCSc1ccccc1)N1CCN(c2ccccc2)CC1 | - | - | 131.4 | - | - | -
CSc1ccc(/C=N/NC(=O)CN2CCN(Cc3ccc(C)cc3)CC2)cc1 | - | - | - | - | - | -
C[C@H]1COC2=C1C(=O)C(=O)c1c2ccc2c1CCCC2(C)C | - | - | 129 | . | . | -
Cc1c(Cl)c([N+](=O)[O-])nn1CC(=O)NCc1cccs1 | - | - | - | - | - | -
Cn1cc(-c2nnnn2-c2cccc(C(F)(F)F)c2)c(C(F)(F)F)n1 | - | - | - | - | - | -
O=C(Cn1cnc([N+](=O)[O-])n1)NCc1ccccc1 | - | - | - | - | - | -
O=C(Nc1ccccc1)C1=C[C@@H](c2ccc(Br)cc2)C[C@@H](OCCCCO)O1 | - | - | 129 | . | . | -
Nc1ccc(-n2nncc2-c2ccc(Cl)cc2)cc1 | - | - | - | - | - | -
FC(F)(F)c1cc(Oc2ccccc2Cl)nc(-c2ccccn2)n1 | - | - | - | - | - | -
CCOc1ccc2nc(SCC(=O)N(C)C)[nH]c2c1 | - | - | 133 | - | - | -
C/C(=N\NC(=O)c1csc2ccccc12)c1ccc(O)cc1 | - | - | - | - | - | -
O=C(N/N=C/C1CCCCC1)c1ccccn1 | - | 139 | 137 | - | - | -
COC(=O)N/N=C(/c1ccccc1)C1CCCCC1 | 5.6 | - | - | - | - | -
O=C(Nc1ccc(-c2nc3cc(Cl)ccc3o2)cc1)C1CCCO1 (stereo unspecified) | - | - | 149.5 | - | - | -
CCOC(=O)N1CCN(C(=O)CCl)CC1 | - | - | - | - | - | -
N#C/C(=N\Nc1ccccc1F)C(=N)N1CCCCC1 | 3.98 | - | 148.1 | - | - | -
CC(C)(C)n1ncc2c(=O)n(CC(=O)c3ccccc3)cnc21 | - | - | 150 | - | - | -
CCN=C1NN=C(c2cc(C)n(CCc3ccccc3)c2C)CS1 | - | - | - | - | - | -
S=C(Nc1ccc(Br)cc1Cl)Nn1cnnc1 | - | - | - | - | - | -
CCNc1nc(NCC)n2c(SCC(=O)c3ccccc3F)nnc2n1 | - | - | - | - | - | -
SMILES | NF-kB expr up | APP 5'UTR act | STAT1 act | STAT3 activator | STAT3 inh | STAT1 blocker
CC1(C(=O)NCc2ccc(F)cc2)Oc2ccccc2NC1=O (stereo unspecified) | - | - | - | - | - | -
Cc1cccc(NC(=O)c2c(O)c3cccc4c3n(c2=O)CC4)c1 | . | - | - | 158 | - | -
CC1=C(C(=O)Nc2ccccc2)C(c2coc3ccccc3c2=O)C2=C(CCCC2=O)N1 (stereo unspecified) | - | - | - | - | - | -
CCOC(=O)N/N=C(/C)c1cccc(-n2cnnn2)c1 | - | - | - | - | - | -
COC(=O)C1=C(C)N(CCc2cc(OC)c(OC)c(OC)c2)C(=O)N[C@H]1c1cccs1 | - | - | - | - | - | -
N#Cc1ncc(-c2ccc3c(c2)OCCOCCOCCOCCOCCO3)nc1C#N | 6.7 | - | - | - | - | -
N/C(=N\OC(=O)/C=C/c1ccc(Br)cc1)c1ccccn1 | 3.89 | 187.6 | - | - | - | -
Cc1cc(C)cc(C(=O)Nc2ccc(N3CCN(S(C)(=O)=O)CC3)cc2)c1 | - | - | - | - | - | -
O=c1[nH]c(=O)n(Cc2ccco2)c2c1C(C(F)(F)F)(C(F)(F)F)N=C(c1ccc(F)cc1)N2 | - | - | - | - | 51 | 45
CCOC(=O)c1[nH]c2ccc(OC)cc2c1C | - | - | 142 | - | - | -
Cc1ccc(N/N=C(\C#N)C(=N)N2CCCCCC2)cc1 | 5.88 | 167.9 | 136.2 | - | - | -
